The pEC50 is the negative decadic logarithm of the EC50, by convention in mol/L. Read a high pEC50 as a small EC50.

Assay [1] in a line: Effective concentration for inhibition of […] in kinase assay along with ADP. More on the design: species or system Bacillus subtilis. In a few lines: (§1)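 Kinase reaction, 37 °C 10 min: 100 nM HPrK/P(Trx-His6-S-tag), 10 µM HPr(His)6 or Crh(His)6, 0.5 mM [γ-32P]ATP, 2 mM FBP, 0.1% BSA, pH 8 Tris. ADP given alone or combined with inhibitor at a fixed concentration ratio; ≥13 conditions in triplicate. Phosphate retained on P81 paper is counted. EC50 and Hill coefficient fitted by nonlinear regression.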

Assay [2] is described as follows: Effective concentration for inhibition of […] in phosphatase assay. More on the design: species or system Bacillus subtilis. In a few lines: (§2)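 Substrates HPr(His)6 or Crh(His)6 (8 µM final) are first fully phosphorylated by HPrK/P with [γ-32P]ATP and FBP, pH 8, 37 °C. Inhibitor, 13 serial concentrations premixed with inorganic phosphate (K2HPO4/KH2PO4, pH 8.0, 1 mM final), then added and incubated 2 h at 37 °C. Precipitating top concentrations excluded. Read-out by P81/scintillation; mean of n = 3; EC50 and Hill coefficient by nonlinear regression.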

Assay [3] deals with T1, HPr kinase/phosphorylase (Bacillus subtilis (strain 168), UniProt O34483).
T1 sequence (O34483 whole entry): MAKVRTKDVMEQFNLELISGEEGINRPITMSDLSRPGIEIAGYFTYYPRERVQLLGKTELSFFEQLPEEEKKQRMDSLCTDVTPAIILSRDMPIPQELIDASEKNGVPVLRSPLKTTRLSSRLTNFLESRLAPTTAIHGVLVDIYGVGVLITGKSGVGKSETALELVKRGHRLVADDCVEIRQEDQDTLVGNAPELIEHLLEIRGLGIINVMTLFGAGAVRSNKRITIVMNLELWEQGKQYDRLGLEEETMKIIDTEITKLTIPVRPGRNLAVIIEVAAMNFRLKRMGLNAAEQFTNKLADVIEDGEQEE
Kind of assay: Inhibition of histidine containing protein in kinase assay. In a few lines: (§3)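 B. subtilis HPrK/P(Trx-His6-S-tag) kinase, 100 nM, added last to start the reaction with 10 µM HPr(His)6 or Crh(His)6, 0.5 mM [γ-32P]ATP, 5 mM MgCl2, 2 mM FBP, 0.1% BSA, 50 mM Tris pH 8, 10% DMSO; 37 °C, 10 min. Read-out is P81 paper capture, H3PO4 washes and scintillation counting. Thirteen serial inhibitor concentrations, typically in triplicate; EC50 and Hill coefficient from nonlinear regression.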

Assay [4] concerns the target T1, HPr kinase/phosphorylase. Kind of assay: Inhibition of histidine containing protein in kinase assay with ADP. In short, it runs like this:
as §1

Assay [5] deals with T1, HPr kinase/phosphorylase. Kind of assay: Inhibition of histidine containing protein in phosphatase assay. In short, it runs like this:
as §2

The nature of assay [6]: Hill slope for the compound was measured for inhibition of histidine containing protein kinase assay. In short, it runs like this: as §3
Assay [7] in a line: Hill slope for the compound was measured for inhibition of histidine containing protein kinase assay along with ADP. In a few lines:
as §1

Assay [8] is described as follows: Hill slope for the compound was measured for inhibition of histidine containing protein phosphatase assay. In a few lines: as §2
Assay [9] is described as follows: Combined index for the compound to that of ADP in kinase assay against histidine containing protein. In a few lines: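 B. subtilis HPrK/P(Trx-His6-S-tag), 100 nM, phosphorylating 10 µM HPr(His)6 or Crh(His)6; [γ-32P]ATP 0.5 mM, 50 mM Tris pH 8, 5 mM MgCl2, 2 mM FBP, 0.1% BSA, 37 °C, 10 min. Inhibitor and ADP co-varied at a constant ratio set by their separate EC50s; ≥13 conditions in triplicate. Chou-Talalay combination index computed at EC50.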

Assay [10] is described as follows: Combined index for the compound to that of ADP in kinase assay against Crh.
Assay [11] can be described thus: Hill slope for the compound was measured for inhibition of Crh kinase assay.
The nature of assay [12]: Hill slope for the compound was measured for inhibition of Crh phosphatase assay.
Assay [13] deals with HPr kinase/phosphorylase (Bacillus subtilis) (UniProt O34483). Kind of assay: Effective concentration for inhibition of HPr kinase/phosphorylase in kinase assay.
A short description of assay [14]: Hill slope for the compound was measured for inhibition of Crh kinase assay along with ADP.

pEC50: −log10 of the molar value.

`Nc1n(Cc2ccccc2)c2ccccc2[n+]1CCCCCCCCCCCC[n+]1c(N)n(Cc2ccccc2)c2ccccc21.Nc1ncnc2c1ncn2[C@@H]1O[C@H](COP(=O)(O)OP(=O)(O)O)[C@@H](O)[C@H]1O`: the pEC50 in [1] was 4.92; in assay [2], 4.85; at HPr kinase/phosphorylase [3], 5.00; at HPr kinase/phosphorylase [4] it was 5.28; at HPr kinase/phosphorylase [5], 4.80; in assay [13], 4.68. Besides, the Activity in [6] came out at 1.8; in assay [7] it was 2.2; in [8], 2.1; in assay [11] it was 2.4; in assay [12], 1.7; in assay [14], 2.3. Also, the CI in assay [9] was 1; in assay [10], 1.1.

The values above are taken from ChEMBL document CHEMBL1137090, “Heterocyclic bis-cations as starting hits for design of inhibitors of the bifunctional enzyme histidine-containing protein kinase/phosphatase from Bacillus subtilis” (J Med Chem, 2004).
